Screening results deposited in PubChem BioAssay by Broad Institute.
Sampled rows, rich in hits. Any-hit rate of the full collection: about 5.9%.
IDH1 R132H inh: blocks human IDH1 R132H reductase activity | diaphorase/resazurin fluorescence, 60 min | O75874 | hit rate 0.18% among 70,000 | inhibition, % at 10 µM; in the data active = inhibition above about 34%; inconclusive = no clear call, values can overlap the other calls; inactive = below about 11%;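 note: 0% = DMSO and 100% = no enzyme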
Target sequence (O75874 whole entry R132H): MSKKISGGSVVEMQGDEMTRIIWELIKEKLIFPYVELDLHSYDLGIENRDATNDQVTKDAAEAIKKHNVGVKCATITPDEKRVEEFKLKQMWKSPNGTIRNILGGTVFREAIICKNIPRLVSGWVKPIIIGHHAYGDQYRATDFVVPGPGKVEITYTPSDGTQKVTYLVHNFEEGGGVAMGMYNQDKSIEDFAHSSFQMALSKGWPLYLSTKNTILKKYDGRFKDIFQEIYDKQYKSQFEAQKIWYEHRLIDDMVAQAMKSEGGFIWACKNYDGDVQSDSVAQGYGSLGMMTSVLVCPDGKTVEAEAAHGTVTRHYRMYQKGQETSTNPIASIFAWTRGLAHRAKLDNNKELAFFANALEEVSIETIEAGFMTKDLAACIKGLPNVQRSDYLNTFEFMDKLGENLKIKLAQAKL
Pf Dd2 inh: inhibitors of Plasmodium falciparum Dd2 growth; hit rate 2.3% among 94,000; activity change, % at 10 µM; P. falciparum Dd2 growth, SYBR Green, 72 h; hits give low values; AID 1159554; in the data active = activity change below about -80%; inconclusive = no clear call, values can overlap the other calls
GASC1 inh: KDM4C (human) demethylase inhibition. inhibition, % at 12.5 µM. hit rate 0.15% among 96,000. Q9H3R0. GST-KDM4C 2-372, H3K9me3 peptide, LANCE TR-FRET;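 active = mean replicate inhibition above about 25%, with at least 55% of replicates also reaching it, limit read from the data, passing the limit was not always enough; inconclusive = only one of those two conditions met; inactive = neither condition met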
Target sequence (Q9H3R0 2-372 limits assumed): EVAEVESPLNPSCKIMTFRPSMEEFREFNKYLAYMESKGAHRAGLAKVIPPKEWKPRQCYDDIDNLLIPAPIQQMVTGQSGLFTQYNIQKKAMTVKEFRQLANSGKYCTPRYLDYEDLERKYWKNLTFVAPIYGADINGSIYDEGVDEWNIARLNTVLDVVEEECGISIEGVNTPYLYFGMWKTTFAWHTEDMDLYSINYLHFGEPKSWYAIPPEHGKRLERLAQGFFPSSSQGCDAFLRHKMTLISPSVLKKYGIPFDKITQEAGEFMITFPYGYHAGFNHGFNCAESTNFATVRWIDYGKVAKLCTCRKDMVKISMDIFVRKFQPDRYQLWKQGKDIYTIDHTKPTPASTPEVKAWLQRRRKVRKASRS
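System: N-terminal GST-fused human GASC-1 (KDM4C) fragment, residues 2-372; amount: enzyme final amount 10 nM; incubation: reaction 30 min RT, detection step 1 h RT; medium: HEPES buffer, pH 7.5, plus ascorbate; technique: LANCE TR-FRET, Eu antibody, ULight-streptavidin, EDTA, ex 340 nm, em 618/671 nm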
T cruzi growth-1: T. cruzi proliferation inhibition | hit rate 5.9% among 77,000 | AID 624255 | inhibition, % at 8.34 µM | T. cruzi beta-gal in NIH3T3, GalScreen luminescence, 90 h;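 active = mean inhibition above about 93%, with at least 55% of replicates each passing it, limit read from the data, passing the limit was not always enough; inconclusive = only one of those two conditions holds; inactive = neither condition holds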
T cruzi growth-2: Trypanosoma cruzi proliferation inhibition; shares compounds with T cruzi growth-1; T. cruzi beta-gal in NIH3T3, GalScreen luminescence, 90 h; inhibition, % at 8.35 µM; hit rate 72% among 5,600;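 active = mean replicate inhibition above about 95% and at least 55% of replicates individually reaching it, limit read from the data; inconclusive = only one of the two criteria is met; inactive = neither criterion is met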
T cruzi growth-3: blocks T. cruzi growth in NIH3T3 host cells; AID 651740; T. cruzi beta-gal in NIH3T3, GalScreen luminescence, 90 h; shares compounds with T cruzi growth-1; inhibition, % at 2.09 µM; hit rate 21% among 5,600;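 active = mean inhibition above about 95%, with at least 55% of replicates also reaching it, limit read from the data; inconclusive = meets just one of the two conditions; inactive = meets neither condition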;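 note: plate controls were neutral control median for no effect and positive control median for full effect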
3T3 cytotox: NIH/3T3 (mouse) viability loss; shares compounds with T cruzi growth-1; NIH/3T3 viability, CellTiter-Glo ATP luminescence, 90 h; cytotoxicity (signal decrease), % at 8.35 µM; hit rate 14% among 5,600;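 active = mean signal decrease across replicates above about 35% based on untreated-well scatter, with enough replicates individually passing, limit read from the data; inconclusive = no rule stated though some were filed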;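 note: 0% = median of neutral control wells and 100% = median of positive control wells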
NIH3T3 tox 2: cytotoxicity in mouse NIH/3T3 fibroblasts; shares compounds with T cruzi growth-1; NIH/3T3 viability, CellTiter-Glo ATP luminescence, 90 h; inhibition, % at 24.9 µM; hit rate 56% among 5,600; AID 651744;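 active = mean loss of cell viability signal at or above a set limit, and enough replicates individually reaching it; inconclusive = meets only the mean limit or only the replicate share; inactive = meets neither condition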;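 note: 0% = median of neutral control wells and 100% = median of positive control wells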
* = called active by the depositor; ? = inconclusive; nt = not tested or not shown.

SMILES | IDH1 R132H inh | Pf Dd2 inh | GASC1 inh | T cruzi growth-1 | T cruzi growth-2 | T cruzi growth-3 | 3T3 cytotox | NIH3T3 tox 2
C[C@@H]1CN([C@H](C)CO)C(=O)Cc2cc(NS(=O)(=O)c3ccc(Cl)cc3)ccc2O[C@H]1CN(C)Cc1ccccc1 | 0 | 2 | 0 | 100* | 110* | 103* | 7 | 16
O=C(C[C@@H]1CC[C@@H]2[C@H](COC[C@H](O)CN2CC2CCCCC2)O1)NCc1ccc(F)cc1 | nt | nt | 0 | ? | 31 | -19 | -6 | 16
O=C(COc1cc(Cl)c(Cl)cc1Cl)Nc1ccccc1C(=O)N1CCCCC1 | 0 | nt | nt | nt | nt | nt | nt | nt
O=c1c2ccccc2nc(-c2cccs2)n1NCc1ccccc1F | 1 | nt | nt | nt | nt | nt | nt | nt
Cc1ccc(-c2ccc3c(c2)O[C@@H](CN(C)C(=O)Nc2ccc(F)cc2)[C@H](C)CN([C@@H](C)CO)S3(=O)=O)cc1 | nt | -5 | -4 | 119* | 95* | 42 | 43* | 35*
O=C(CSc1nnc(NC(=O)c2ccc(Cl)c(Cl)c2)s1)Nc1ccc(F)c(F)c1F | -2 | nt | nt | nt | nt | nt | nt | nt
CCN(CC(=O)Nc1ccc(OC)cc1)S(=O)(=O)c1ccc(Cl)cc1 | 0 | nt | nt | nt | nt | nt | nt | nt
CCc1c(O)nc(SC(C)C(=O)Nc2ccc(Cl)cc2)[nH]c1=O (stereo unspecified) | 0 | nt | nt | nt | nt | nt | nt | nt
CCCNC(=O)N(C)C[C@@H]1Oc2cc(C#Cc3cccc(F)c3)ccc2S(=O)(=O)N([C@@H](C)CO)C[C@@H]1C | 0 | -45 | -1 | 117* | 110* | 47 | 32 | 83*
CCCNC(=O)C[C@@H]1C[C@H]2c3cc(NC(=O)Nc4ccc(OC)cc4)ccc3O[C@H]2[C@@H](CO)O1 | 0 | -5 | -1 | 43 | nt | nt | nt | nt
CC(=O)N1CCCCN2[C@H](C1)[C@@H](c1ccc(-c3ccc(C)cc3)cc1)[C@@H]2CO | nt | 17 | -1 | 111* | 38 | -70 | 8 | 0
CCCN1C[C@@H](C)[C@H](OC)CN(C)C(=O)c2cc(NC(=O)Nc3cccc(OC)c3)ccc2OC[C@H]1C | 0 | nt | nt | 102* | 110* | 75 | -2 | 54*
COCC(=O)N1CC[C@@H]2[C@@H](CO)N(C)c3ccc(-c4cccc(OC)c4)cc3[C@@H]21 | nt | 1 | 1 | 97* | 108* | 76 | 9 | 2
Cc1noc(C)c1S(=O)(=O)Nc1ccc2c(c1)C(=O)N([C@@H](C)CO)C[C@H](C)[C@@H](CN(C)C(=O)Nc1ccc(C(F)(F)F)cc1)OCCCC[C@H](C)O2 | 3 | -77 | 0 | 125* | 95* | 111* | 5 | 63*
COc1cc(NS(=O)(=O)c2ccc(NC(=O)c3cccc4ccccc34)cc2)ncn1 | 0 | nt | nt | nt | nt | nt | nt | nt
C[C@H](CO)N1C[C@H](C)[C@H](CN(C)C(=O)c2ccncc2)Oc2cc(C#CC3CC3)ccc2S1(=O)=O | 6 | -48 | 1 | 103* | 92 | 74 | 0 | 28*
COc1ccc(S(=O)(=O)N(C)C[C@@H]2Oc3cc(C4=CCCC4)ccc3S(=O)(=O)N([C@H](C)CO)C[C@@H]2C)cc1 | 0 | -38 | 0 | 120* | 101* | 78 | 34 | 49*
COc1cccc(-c2ccc3c(c2)O[C@@H](CN(C)C(=O)C2CCCCC2)[C@@H](C)CN([C@H](C)CO)S3(=O)=O)c1 | nt | -59 | -2 | 92* | 98* | 72 | 23 | 90*
CCCN(C)C[C@@H]1Oc2cc(C#Cc3ccccc3F)ccc2S(=O)(=O)N([C@@H](C)CO)C[C@@H]1C | 0 | -76 | 0 | ? | 112* | 89 | 23 | 106*
N#C[C@H]1[C@@H](c2ccc(C#Cc3ccccc3F)cc2)[C@H](CO)N1C(=O)C1CCCC1 | nt | -66 | -2 | nt | nt | nt | nt | nt
CS(=O)(=O)N(CC(=O)Nc1ccc(Br)cc1)c1cccc(C(F)(F)F)c1 | 0 | nt | nt | nt | nt | nt | nt | nt
COc1ccc(CN(C)C[C@H]2Oc3c(NC(=O)c4ccc(-c5nccs5)cc4)cccc3C(=O)N([C@H](C)CO)C[C@@H]2C)cc1 | -1 | -60 | 1 | 9 | nt | nt | nt | nt
C=CCC/C=N/NC(=O)CCCCCCC(=O)NO | 0 | nt | nt | nt | nt | nt | nt | nt
C[C@@H]1CN([C@H](C)CO)C(=O)c2cccc(NS(=O)(=O)c3ccccc3)c2O[C@H]1CN(C)Cc1ccc(-c2ccccc2)cc1 | 2 | -91* | 1 | -87 | nt | nt | nt | nt
COC(=O)c1ccc(NC(=O)C2Cc3ccccc3CN2S(=O)(=O)c2ccc(F)cc2)cc1 (stereo unspecified) | 0 | nt | nt | nt | nt | nt | nt | nt
SMILES | IDH1 R132H inh | Pf Dd2 inh | GASC1 inh | T cruzi growth-1 | T cruzi growth-2 | T cruzi growth-3 | 3T3 cytotox | NIH3T3 tox 2
O=C(Nc1ccccc1F)N1CCCCN2[C@H](CO)[C@H](c3ccc(-c4cccnc4)cc3)[C@@H]2C1 | nt | 30 | 1 | 113* | 105* | 29 | -3 | 11
Cc1ccccc1S(=O)(=O)N1CCCCN2[C@@H](CO)[C@@H](c3ccc(-c4cccc(F)c4)cc3)[C@@H]2C1 | nt | -76 | -5 | 55 | nt | nt | nt | nt
C[C@@H]1CN([C@H](C)CO)S(=O)(=O)c2ccc(Br)cc2O[C@H]1CN(C)C(=O)Nc1ccc(F)cc1 | nt | 14 | 0 | 12 | nt | nt | nt | nt
C[C@@H]1CN([C@@H](C)CO)C(=O)c2cc(NC(=O)NC3CCCCC3)ccc2O[C@@H](C)CCCCO[C@@H]1CN(C)C(=O)Nc1ccccc1 | nt | -54 | 1 | 14 | nt | nt | nt | nt
C=C(C(=O)O)[C@H]1C=C2[C@@H](C)[C@@H](O)[C@H](O)C[C@]2(C)CC1 | 0 | nt | nt | nt | nt | nt | nt | nt
Cc1ccccc1S(=O)(=O)N(C)C[C@@H]1OCc2cnnn2CCCC(=O)N([C@@H](C)CO)C[C@@H]1C | nt | 27 | 0 | ? | 68 | 48 | -3 | 15
COc1ccccc1-c1nnc(SCC(=O)Nc2ccccc2C(F)(F)F)n1C | 0 | nt | nt | nt | nt | nt | nt | nt
CCCC#Cc1ccc2c(c1)O[C@H](CN(C)S(=O)(=O)c1cccc(F)c1)[C@@H](C)CN([C@@H](C)CO)S2(=O)=O | -2 | -36 | -3 | 114* | 100* | 117* | 0 | 104*
C[C@H]1CCCCO[C@@H](CN(C)C(=O)NC2CCCCC2)[C@@H](C)CN([C@@H](C)CO)C(=O)c2cc(NC(=O)Nc3ccccc3)ccc2O1 | nt | -71 | -2 | 110* | 111* | 9 | -18 | -4
O=C(Nc1cc(F)ccc1F)N1CCCCN2[C@@H](CO)[C@@H](c3ccc(-c4cccnc4)cc3)[C@@H]2C1 | nt | -36 | 0 | 82 | nt | nt | nt | nt
Cc1ccccc1S(=O)(=O)N1CCCCN2[C@@H](CO)[C@@H](c3ccc(C#CCN(C)C)cc3)[C@@H]2C1 | nt | -53 | 3 | 99* | 107* | 89 | ? | 103*
CN(C)CC(=O)N1CCCCN2[C@H](CO)[C@@H](c3ccc(-c4cccnc4)cc3)[C@H]2C1 | nt | -66 | -1 | 57 | nt | nt | nt | nt
